Source: ChEMBL document CHEMBL2406937, “Discovery of Pyridones As Oral AMPK Direct Activators” (ACS Med Chem Lett, 2013)
Converted amounts (≈) assume the structure as drawn. The source made the active and inactive calls. No cut-off for these calls is given here.

Legend:
[1] = AUC in mouse at 30 mg/kg, po; assay type: ADME, organism-based, Plasma; parameters: dose 30 mg/kg, route oral; settings: blood
Method in brief: (§1)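 Mouse pharmacokinetics. Oral dosing at 5 or 30 mg/kg as a suspension in HPMC K100 0.5%/Tween 80 0.1% in pH 7 buffer. AUC is measured in blood. Bioavailability is taken against an iv dose of 1 mg/kg.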

[2] = Oral bioavailability in mouse at 30 mg/kg; assay type: ADME, organism-based; settings: in vivo; method in brief: as §1
[3] = Clearance in mouse at 1 mg/kg, iv; assay type: ADME, organism-based; parameters: dose 1 mg/kg, route intravenous; settings: in vivo
Method in brief: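 Mouse iv pharmacokinetics. 1 mg/kg given as a solution in DMSO/hydroxypropyl-β-cyclodextrin 20% in pH 7 buffer (5:95). Blood clearance is determined.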

[4] = molecular target: AMP-activated protein kinase (AMPK) alpha-1/beta-1/gamma-1 (Homo sapiens) (UniProt P54619+Q9Y478+Q13131); experiment: Activation of human recombinant AMPK alpha1beta1gamma1 by FRET assay; assay type: protein-complex assay
AMP-activated protein kinase (AMPK) alpha-1/beta-1/gamma-1 (Homo sapiens), sequence (P54619 whole entry): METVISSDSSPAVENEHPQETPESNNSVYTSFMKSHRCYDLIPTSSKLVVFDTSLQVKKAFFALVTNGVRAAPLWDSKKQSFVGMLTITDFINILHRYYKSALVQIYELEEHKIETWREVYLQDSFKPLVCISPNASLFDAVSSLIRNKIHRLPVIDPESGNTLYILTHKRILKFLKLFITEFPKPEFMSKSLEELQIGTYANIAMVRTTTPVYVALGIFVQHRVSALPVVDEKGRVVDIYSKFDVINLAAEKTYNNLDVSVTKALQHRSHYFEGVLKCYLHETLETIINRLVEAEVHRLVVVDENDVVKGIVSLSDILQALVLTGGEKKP
AMP-activated protein kinase (AMPK) alpha-1/beta-1/gamma-1 (Homo sapiens), sequence (Q13131 whole entry partner): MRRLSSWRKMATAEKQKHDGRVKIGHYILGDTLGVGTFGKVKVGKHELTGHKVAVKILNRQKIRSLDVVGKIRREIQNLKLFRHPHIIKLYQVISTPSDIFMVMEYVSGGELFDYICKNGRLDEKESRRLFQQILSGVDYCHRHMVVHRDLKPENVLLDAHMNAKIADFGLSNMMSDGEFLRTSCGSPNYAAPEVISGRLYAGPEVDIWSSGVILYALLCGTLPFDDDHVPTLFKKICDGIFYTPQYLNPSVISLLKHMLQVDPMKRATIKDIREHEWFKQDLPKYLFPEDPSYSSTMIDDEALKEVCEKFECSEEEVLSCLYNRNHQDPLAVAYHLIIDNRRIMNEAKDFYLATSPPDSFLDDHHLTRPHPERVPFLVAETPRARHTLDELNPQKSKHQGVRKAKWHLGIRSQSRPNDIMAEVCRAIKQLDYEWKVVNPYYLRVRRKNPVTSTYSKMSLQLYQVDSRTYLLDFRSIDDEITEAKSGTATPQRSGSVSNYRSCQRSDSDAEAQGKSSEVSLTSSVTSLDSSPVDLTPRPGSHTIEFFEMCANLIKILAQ
AMP-activated protein kinase (AMPK) alpha-1/beta-1/gamma-1 (Homo sapiens), sequence (Q9Y478 2-270 partner limits assumed): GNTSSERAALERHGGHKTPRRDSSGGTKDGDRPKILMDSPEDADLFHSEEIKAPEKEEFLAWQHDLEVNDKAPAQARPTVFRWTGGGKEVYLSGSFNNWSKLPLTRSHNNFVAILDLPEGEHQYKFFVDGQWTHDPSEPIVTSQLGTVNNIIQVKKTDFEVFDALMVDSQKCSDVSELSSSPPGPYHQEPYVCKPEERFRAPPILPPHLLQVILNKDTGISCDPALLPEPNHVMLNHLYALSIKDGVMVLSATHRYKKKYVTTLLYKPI
Method in brief: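 Activation of the α1β1γ1 heterotrimer, reported as pEC200 = −log(concentration giving a 2-fold increase in AMPK activity). Values are means of at least 2 independent experiments.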

[5] = Solubility of the compound; assay type: physicochemical
Method in brief: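 Solubility is the soluble fraction of the oral formulation (HPMC K100 0.5%/Tween 80 0.1% in pH 7 buffer) made by ball milling from solid powder. The maximum is […].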

[6] = AUC in mouse at 5 mg/kg, po; assay type: ADME, organism-based, Plasma; parameters: dose 5 mg/kg, route oral; settings: blood; method in brief: as §1
[7] = Oral bioavailability in mouse at 5 mg/kg; assay type: ADME, organism-based; settings: in vivo; method in brief: as §1
[8] = Plasma protein binding in mouse; assay type: ADME, cell-free; settings: read-out: PPB (converted)
[9] = Permeability of the compound by PAMPA; assay type: ADME; settings: read-out: permeability
Method in brief: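 Passive permeability is measured by parallel artificial membrane permeability assay (PAMPA).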

[10] = molecular target: AMPK alpha1/beta2/gamma1 (Homo sapiens) (UniProt O43741+P54619+Q13131); experiment: Activation of human recombinant AMPK alpha1beta2gamma1; assay type: protein-complex assay
AMPK alpha1/beta2/gamma1 (Homo sapiens), sequence (O43741 whole entry, looked up): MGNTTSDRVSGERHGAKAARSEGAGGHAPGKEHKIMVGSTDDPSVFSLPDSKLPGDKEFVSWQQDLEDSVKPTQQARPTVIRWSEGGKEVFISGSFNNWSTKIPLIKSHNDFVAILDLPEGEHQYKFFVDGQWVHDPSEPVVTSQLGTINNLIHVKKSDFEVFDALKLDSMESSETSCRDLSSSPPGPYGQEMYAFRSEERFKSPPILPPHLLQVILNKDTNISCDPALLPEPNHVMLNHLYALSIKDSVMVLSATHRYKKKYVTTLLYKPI
AMPK alpha1/beta2/gamma1 (Homo sapiens), sequence (P54619 whole entry, looked up): as the sequence (P54619 whole entry) above
AMPK alpha1/beta2/gamma1 (Homo sapiens), sequence (Q13131 whole entry, looked up): as the sequence (Q13131 whole entry partner) above

[11] = molecular target: AMPK alpha2/beta2/gamma3 (Homo sapiens) (UniProt P54646+O43741+Q9UGI9); experiment: Activation of human recombinant AMPK alpha2beta2gamma3; assay type: protein-complex assay
AMPK alpha2/beta2/gamma3 (Homo sapiens), sequence (O43741 whole entry, looked up): as the sequence (O43741 whole entry, looked up) above
AMPK alpha2/beta2/gamma3 (Homo sapiens), sequence (P54646 whole entry, looked up): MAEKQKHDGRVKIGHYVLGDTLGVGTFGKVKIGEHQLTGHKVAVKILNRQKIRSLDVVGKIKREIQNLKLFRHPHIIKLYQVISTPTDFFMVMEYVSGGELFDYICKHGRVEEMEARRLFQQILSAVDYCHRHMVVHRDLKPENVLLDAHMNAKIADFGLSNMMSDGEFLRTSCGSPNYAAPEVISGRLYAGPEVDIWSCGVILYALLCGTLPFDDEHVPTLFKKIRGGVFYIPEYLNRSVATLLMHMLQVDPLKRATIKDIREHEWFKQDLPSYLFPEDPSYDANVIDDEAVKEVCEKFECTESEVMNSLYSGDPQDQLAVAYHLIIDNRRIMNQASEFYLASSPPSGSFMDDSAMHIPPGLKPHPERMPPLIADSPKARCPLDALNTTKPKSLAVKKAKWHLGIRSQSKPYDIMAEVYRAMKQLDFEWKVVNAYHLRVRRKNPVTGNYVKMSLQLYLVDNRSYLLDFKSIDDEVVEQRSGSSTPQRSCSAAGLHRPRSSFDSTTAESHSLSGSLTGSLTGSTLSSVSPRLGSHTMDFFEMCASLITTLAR
AMPK alpha2/beta2/gamma3 (Homo sapiens), sequence (Q9UGI9 whole entry, looked up): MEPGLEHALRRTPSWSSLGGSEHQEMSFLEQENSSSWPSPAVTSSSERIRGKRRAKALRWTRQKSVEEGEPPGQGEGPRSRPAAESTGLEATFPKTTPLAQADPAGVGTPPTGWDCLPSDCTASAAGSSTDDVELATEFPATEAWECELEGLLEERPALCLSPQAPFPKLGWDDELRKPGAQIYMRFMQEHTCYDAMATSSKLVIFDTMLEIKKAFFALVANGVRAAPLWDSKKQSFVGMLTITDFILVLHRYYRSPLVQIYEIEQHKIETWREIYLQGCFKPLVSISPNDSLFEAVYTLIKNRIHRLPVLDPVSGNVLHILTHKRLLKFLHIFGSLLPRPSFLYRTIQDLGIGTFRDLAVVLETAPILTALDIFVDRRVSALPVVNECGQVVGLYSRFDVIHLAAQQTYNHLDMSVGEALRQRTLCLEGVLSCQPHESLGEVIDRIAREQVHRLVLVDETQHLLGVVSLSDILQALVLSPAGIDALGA

[12] = molecular target: AMPK alpha2/beta2/gamma1 (Homo sapiens) (UniProt P54646+O43741+P54619); experiment: Activation of human recombinant AMPK alpha2beta2gamma1; assay type: protein-complex assay
AMPK alpha2/beta2/gamma1 (Homo sapiens), sequence (O43741 whole entry, looked up): as the sequence (O43741 whole entry, looked up) above
AMPK alpha2/beta2/gamma1 (Homo sapiens), sequence (P54619 whole entry, looked up): as the sequence (P54619 whole entry) above
AMPK alpha2/beta2/gamma1 (Homo sapiens), sequence (P54646 whole entry, looked up): as the sequence (P54646 whole entry, looked up) above

Mus musculus [13] = experiment: Antidiabetic activity in ob/ob mouse assessed as reduction in blood glucose level at 100 mg/kg, po bid for 5 days in presence of P-gp inhibitor GF120918 relative to control; assay type: functional; parameters: scale not given: the % may be the effect or the level left
Method in brief: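 ob/ob mice receive chronic oral treatment at 100 mg/kg co-administered with the P-gp inhibitor. The blood glucose reduction is assessed against control.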

[14] = molecular target: AMPK alpha2/beta1/gamma1 (Homo sapiens) (UniProt P54646+P54619+Q9Y478); experiment: Activation of human recombinant AMPK alpha2beta1gamma1; assay type: protein-complex assay
AMPK alpha2/beta1/gamma1 (Homo sapiens), sequence (P54619 whole entry partner): as the sequence (P54619 whole entry) above
AMPK alpha2/beta1/gamma1 (Homo sapiens), sequence (P54646 whole entry): as the sequence (P54646 whole entry, looked up) above
AMPK alpha2/beta1/gamma1 (Homo sapiens), sequence (Q9Y478 2-270 partner limits assumed): as the sequence (Q9Y478 2-270 partner limits assumed) above

[15] = molecular target: AMPK alpha1/beta1/gamma3 (Homo sapiens) (UniProt Q9Y478+Q13131+Q9UGI9); experiment: Activation of human recombinant AMPK alpha1beta1gamma3; assay type: protein-complex assay
AMPK alpha1/beta1/gamma3 (Homo sapiens), sequence (Q13131 whole entry partner): as the sequence (Q13131 whole entry partner) above
AMPK alpha1/beta1/gamma3 (Homo sapiens), sequence (Q9UGI9 whole entry partner): as the sequence (Q9UGI9 whole entry, looked up) above
AMPK alpha1/beta1/gamma3 (Homo sapiens), sequence (Q9Y478 2-270 limits assumed): as the sequence (Q9Y478 2-270 partner limits assumed) above

Blood [16] = experiment: Ratio of AUC in mouse blood in presence of P-gp inhibitor GF120918 to AUC in mouse blood at 5 mg/kg, po; assay type: ADME, organism-based; parameters: dose 5 mg/kg, route oral; settings: in vivo
Method in brief: (§2)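 Mice are dosed orally (5 or 30 mg/kg) as a suspension in HPMC K100 0.5%/Tween 80 0.1% in pH 7 buffer, alone or co-administered with the P-gp inhibitor GF120918 at 30 mg/kg. Mean blood AUC with the inhibitor is compared with AUC without it.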

[17] = molecular target: AMPK alpha1/beta1/gamma2 (Homo sapiens) (UniProt Q9UGJ0+Q9Y478+Q13131); experiment: Activation of human recombinant AMPK alpha1beta1gamma2; assay type: protein-complex assay
AMPK alpha1/beta1/gamma2 (Homo sapiens), sequence (Q13131 whole entry partner): as the sequence (Q13131 whole entry partner) above
AMPK alpha1/beta1/gamma2 (Homo sapiens), sequence (Q9UGJ0 whole entry): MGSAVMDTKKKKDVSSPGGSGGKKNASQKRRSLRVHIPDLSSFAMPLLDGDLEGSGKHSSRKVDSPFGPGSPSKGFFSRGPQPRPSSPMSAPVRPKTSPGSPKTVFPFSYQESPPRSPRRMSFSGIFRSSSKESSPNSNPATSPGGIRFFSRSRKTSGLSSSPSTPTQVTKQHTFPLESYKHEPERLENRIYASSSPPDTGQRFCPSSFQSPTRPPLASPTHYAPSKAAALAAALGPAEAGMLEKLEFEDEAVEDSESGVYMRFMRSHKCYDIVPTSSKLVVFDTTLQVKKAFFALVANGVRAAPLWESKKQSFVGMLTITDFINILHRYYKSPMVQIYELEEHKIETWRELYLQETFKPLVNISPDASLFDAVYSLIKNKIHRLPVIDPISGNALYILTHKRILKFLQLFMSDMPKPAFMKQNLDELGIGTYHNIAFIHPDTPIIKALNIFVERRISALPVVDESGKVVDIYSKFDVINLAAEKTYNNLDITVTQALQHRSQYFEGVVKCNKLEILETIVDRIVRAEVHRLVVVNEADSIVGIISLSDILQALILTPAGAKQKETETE
AMPK alpha1/beta1/gamma2 (Homo sapiens), sequence (Q9Y478 2-270 partner limits assumed): as the sequence (Q9Y478 2-270 partner limits assumed) above

[18] = Dissociation constant, pKa of the compound; assay type: physicochemical
Mus musculus [19] = experiment: Antidiabetic activity in ob/ob mouse assessed as reduction in blood glucose level at 30 mg/kg, po bid for 5 days measured 12 hrs after last dose relative to control; assay type: functional; parameters: scale not given: the % may be the effect or the level left
Method in brief: (§3)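 ob/ob mice are gavaged bid for 5 days at 10 or 30 mg/kg without P-gp inhibitor. Blood glucose is measured 12 h after the last gavage and compared with control.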

Blood [20] = experiment: Ratio of AUC in mouse blood in presence of P-gp inhibitor GF120918 to AUC in mouse blood at 30 mg/kg, po; assay type: ADME, organism-based; parameters: dose 30 mg/kg, route oral; settings: in vivo; method in brief: as §2
Mus musculus [21] = experiment: Antidiabetic activity in ob/ob mouse assessed as reduction in blood glucose level at 10 mg/kg, po bid for 5 days measured 12 hrs after last dose relative to control; assay type: functional; parameters: scale not given: the % may be the effect or the level left; method in brief: as §3

SMILES | clearance [3] [mL/min/kg] | pEC200 [4] | solubility [5] [µg/mL] | AUC [6] [ng·h/mL] | bioavailability [7] [%] | fraction unbound [8] | Papp [9] [×10⁻⁶ cm/s] | also measured
N#Cc1c(O)c2c(ccn2-c2ccc(-c3ccccc3O)cc2)[nH]c1=O | 34 | 7.8 | – | – | – | – | – | AUC [1]: 1490 ng·h/mL; bioavailability [2]: 10%
N#Cc1c(O)c2c(-c3ccc(-c4ccccc4O)cc3)csc2[nH]c1=O | 24 | 8.5 | 500 (≈ 1390 µM) | 80 | 2 | 0.013 | < 0.3 | –
Cc1ccc(-c2ccc(-n3c(Cl)cc4[nH]c(=O)c(C#N)c(O)c43)cc2)cc1 | 0.7 | 7.5 | 129 (≈ 343 µM) | 17000 | 14 | < 0.001 | 0.48 | pEC200 [10]: < 4.5; pEC200 [11]: 5.5; pEC200 [12]: 5.5
COc1cccc(-c2ccc(-n3c(Cl)cc4[nH]c(=O)c(C#N)c(O)c43)cc2)c1O | 3 | 9.2 | 42.5 (≈ 104 µM) | 892 | 3 | < 0.001 | < 0.3 | Activity (Mus musculus [13]): 18%; Activity [10]: Active; Activity [14]: Active; Activity [15]: Active; Ratio AUC (Blood [16]): 10; pEC200 [11]: 7.3; Activity [17]: Active; pEC200 [12]: 7.3
COc1cccc(-c2ccc(-n3ccc4[nH]c(=O)c(C#N)c(O)c43)cc2)c1O | 2.4 | 8 | 500 (≈ 1340 µM) | 70 | < 1 | 0.007 | < 0.04 | –
COc1cccc(-c2ccc(-n3c(Cl)cc4[nH]c(=O)c(-c5cccc(C(=O)O)c5)c(O)c43)cc2)c1O | 1 | 8.7 | 325 (≈ 646 µM) | 403 | 0.5 | < 0.001 | < 0.06 | –
N#Cc1c(O)c2c(cc(Cl)n2-c2ccc(-c3ccsc3)cc2)[nH]c1=O | 0.9 | 8.1 | 186 (≈ 506 µM) | 19500 | 21 | < 0.001 | < 0.07 | pKa [18]: < 2; Activity (Mus musculus [13]): 17%; Activity [12]: Active
COc1ccccc1-c1ccc(-n2ccc3[nH]c(=O)c(C#N)c(O)c32)cc1 | – | 5.5 | – | – | – | – | – | –
COc1cccc(-c2ccc(-n3c(Cl)cc4[nH]c(=O)c(-c5ccccc5)c(O)c43)cc2)c1O | 0.3 | 7.6 | 25 (≈ 54.5 µM) | 41300 | 15 | < 0.001 | 11 | Activity (Mus musculus [19]): 17%; Ratio AUC (Blood [20]): 2; Activity [12]: Active; Activity (Mus musculus [21]): 13%
CCc1ccc(-n2c(Cl)cc3[nH]c(=O)c(-c4ccccc4)c(O)c32)cc1 | 12 | 6.3 | 20 (≈ 54.8 µM) | 3410 | 50 | 0.002 | 15 | pKa [18]: 6
COc1cccc(-c2ccc(-n3ccc4[nH]c(=O)c(C#N)c(O)c43)cc2)c1 | – | 5.3 | – | – | – | – | – | –
COc1ccc(-c2ccc(-n3ccc4[nH]c(=O)c(C#N)c(O)c43)cc2)cc1 | – | 6.8 | 59 (≈ 165 µM) | – | – | – | < 0.08 | –
